Tests used:
Conditions in all cases: stereoisomer not certain
UniProt Q8VGJ5 = biological target: T1, UniProt Q8VGJ5
T1 sequence (whole entry): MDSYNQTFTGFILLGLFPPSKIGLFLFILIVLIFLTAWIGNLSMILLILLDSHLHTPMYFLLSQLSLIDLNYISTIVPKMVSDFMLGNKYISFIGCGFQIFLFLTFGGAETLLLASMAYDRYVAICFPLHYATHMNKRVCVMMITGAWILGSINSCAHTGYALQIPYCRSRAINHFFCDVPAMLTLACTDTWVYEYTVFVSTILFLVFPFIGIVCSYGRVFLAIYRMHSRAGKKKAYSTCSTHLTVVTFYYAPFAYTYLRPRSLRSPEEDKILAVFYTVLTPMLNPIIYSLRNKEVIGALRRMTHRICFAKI
In short: (§1)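 Transient luciferase assays in mammalian cell lines were common, though methods varied by source. The values come from published papers and their supplementary material, with extra details from the original authors when needed. Responsive refers to a measured signal the original authors judged statistically different from baseline, and non-responsive (inactive) to the remainder.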

UniProt Q8VGL0 = biological target: T2, UniProt Q8VGL0
T2 sequence (whole entry): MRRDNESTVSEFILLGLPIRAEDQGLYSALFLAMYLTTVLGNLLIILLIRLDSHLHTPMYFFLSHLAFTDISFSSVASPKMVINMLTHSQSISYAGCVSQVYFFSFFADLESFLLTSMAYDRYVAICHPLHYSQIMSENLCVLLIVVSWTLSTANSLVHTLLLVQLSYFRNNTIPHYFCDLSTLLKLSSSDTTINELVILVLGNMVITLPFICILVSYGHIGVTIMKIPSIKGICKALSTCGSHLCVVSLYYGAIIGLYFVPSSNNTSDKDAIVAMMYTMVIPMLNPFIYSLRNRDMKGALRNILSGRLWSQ
In short: as §1

UniProt Q8VGL7 = biological target: T3, UniProt Q8VGL7
T3 sequence (whole entry): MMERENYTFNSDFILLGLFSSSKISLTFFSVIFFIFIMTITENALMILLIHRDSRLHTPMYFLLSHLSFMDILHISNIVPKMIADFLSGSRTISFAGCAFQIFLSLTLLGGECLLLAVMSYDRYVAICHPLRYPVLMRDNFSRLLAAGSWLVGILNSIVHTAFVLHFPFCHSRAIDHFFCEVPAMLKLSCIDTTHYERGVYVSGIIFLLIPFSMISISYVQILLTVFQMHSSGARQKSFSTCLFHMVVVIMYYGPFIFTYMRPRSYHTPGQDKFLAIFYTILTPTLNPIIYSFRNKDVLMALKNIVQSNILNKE
In short: as §1

UniProt Q8VGM2 = biological target: T4, UniProt Q8VGM2
T4 sequence (whole entry): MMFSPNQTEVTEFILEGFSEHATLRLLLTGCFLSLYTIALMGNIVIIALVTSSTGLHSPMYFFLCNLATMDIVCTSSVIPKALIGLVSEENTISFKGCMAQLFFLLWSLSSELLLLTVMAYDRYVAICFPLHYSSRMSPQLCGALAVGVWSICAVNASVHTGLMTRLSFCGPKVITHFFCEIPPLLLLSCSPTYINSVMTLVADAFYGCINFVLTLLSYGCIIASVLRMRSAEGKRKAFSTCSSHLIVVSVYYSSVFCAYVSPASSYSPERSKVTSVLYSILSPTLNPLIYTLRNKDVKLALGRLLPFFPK
In short: as §1

UniProt Q8VGP6 = biological target: T5, UniProt Q8VGP6
T5 sequence (whole entry): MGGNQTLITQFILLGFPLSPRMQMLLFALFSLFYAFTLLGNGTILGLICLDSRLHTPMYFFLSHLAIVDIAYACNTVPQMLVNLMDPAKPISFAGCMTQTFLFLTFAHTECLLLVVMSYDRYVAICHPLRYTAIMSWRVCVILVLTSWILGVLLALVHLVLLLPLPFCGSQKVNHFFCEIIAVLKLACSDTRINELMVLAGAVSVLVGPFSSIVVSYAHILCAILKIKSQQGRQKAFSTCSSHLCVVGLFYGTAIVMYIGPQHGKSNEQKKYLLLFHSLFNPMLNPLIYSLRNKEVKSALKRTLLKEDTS
In short: as §1

UniProt Q8VGQ3 = biological target: T6, UniProt Q8VGQ3
T6 sequence (whole entry): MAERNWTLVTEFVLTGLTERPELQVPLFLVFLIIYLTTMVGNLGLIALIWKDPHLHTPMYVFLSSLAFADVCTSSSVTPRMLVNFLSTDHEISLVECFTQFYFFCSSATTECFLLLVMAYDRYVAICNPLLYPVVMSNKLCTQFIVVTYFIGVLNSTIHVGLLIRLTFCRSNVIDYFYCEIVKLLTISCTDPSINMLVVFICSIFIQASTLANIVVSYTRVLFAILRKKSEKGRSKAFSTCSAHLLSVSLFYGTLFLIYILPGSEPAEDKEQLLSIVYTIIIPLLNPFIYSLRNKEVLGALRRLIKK
In short: as §1

UniProt Q8VGT4 = biological target: T7, UniProt Q8VGT4
T7 sequence (whole entry): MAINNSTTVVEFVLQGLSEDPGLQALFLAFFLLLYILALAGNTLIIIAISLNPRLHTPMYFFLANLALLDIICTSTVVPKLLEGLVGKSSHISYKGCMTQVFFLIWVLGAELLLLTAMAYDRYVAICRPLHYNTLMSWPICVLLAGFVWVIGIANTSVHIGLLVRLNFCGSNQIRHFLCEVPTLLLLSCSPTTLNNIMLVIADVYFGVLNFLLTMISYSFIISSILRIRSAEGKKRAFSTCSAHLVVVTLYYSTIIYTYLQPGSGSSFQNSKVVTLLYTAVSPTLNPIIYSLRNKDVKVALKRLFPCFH
In short: as §1

UniProt Q8VGU3 = biological target: T8, UniProt Q8VGU3
T8 sequence (whole entry): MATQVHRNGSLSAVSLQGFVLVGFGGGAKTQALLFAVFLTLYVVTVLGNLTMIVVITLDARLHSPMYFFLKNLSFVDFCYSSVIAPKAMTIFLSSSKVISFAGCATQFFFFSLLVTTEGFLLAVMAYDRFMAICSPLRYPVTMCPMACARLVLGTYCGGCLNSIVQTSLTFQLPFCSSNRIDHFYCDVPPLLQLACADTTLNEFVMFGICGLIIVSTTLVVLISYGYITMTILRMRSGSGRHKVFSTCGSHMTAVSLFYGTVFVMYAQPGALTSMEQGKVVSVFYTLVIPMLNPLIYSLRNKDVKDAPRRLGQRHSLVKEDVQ
In short: as §1

UniProt Q8VGV1 = biological target: T9, UniProt Q8VGV1
T9 sequence (whole entry): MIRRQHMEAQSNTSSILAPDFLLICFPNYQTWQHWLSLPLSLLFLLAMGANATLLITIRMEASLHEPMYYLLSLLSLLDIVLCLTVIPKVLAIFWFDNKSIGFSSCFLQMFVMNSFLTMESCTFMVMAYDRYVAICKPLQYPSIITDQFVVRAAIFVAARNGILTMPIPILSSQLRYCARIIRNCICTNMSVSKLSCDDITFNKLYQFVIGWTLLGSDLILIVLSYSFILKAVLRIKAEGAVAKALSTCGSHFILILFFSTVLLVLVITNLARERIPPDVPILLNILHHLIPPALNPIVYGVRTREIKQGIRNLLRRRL
In short: as §1

UniProt Q8VGV7 = biological target: T10, UniProt Q8VGV7
T10 sequence (whole entry): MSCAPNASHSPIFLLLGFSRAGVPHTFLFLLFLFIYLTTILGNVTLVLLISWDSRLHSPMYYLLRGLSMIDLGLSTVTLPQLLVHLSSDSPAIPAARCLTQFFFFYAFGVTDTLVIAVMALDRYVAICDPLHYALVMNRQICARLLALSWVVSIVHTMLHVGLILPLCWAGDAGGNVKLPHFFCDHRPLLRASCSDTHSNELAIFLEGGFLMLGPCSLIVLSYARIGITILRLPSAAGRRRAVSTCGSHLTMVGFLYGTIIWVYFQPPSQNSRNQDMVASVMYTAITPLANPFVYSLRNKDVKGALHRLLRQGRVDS
In short: as §1

UniProt Q8VGX3 = biological target: T11, UniProt Q8VGX3
T11 sequence (whole entry): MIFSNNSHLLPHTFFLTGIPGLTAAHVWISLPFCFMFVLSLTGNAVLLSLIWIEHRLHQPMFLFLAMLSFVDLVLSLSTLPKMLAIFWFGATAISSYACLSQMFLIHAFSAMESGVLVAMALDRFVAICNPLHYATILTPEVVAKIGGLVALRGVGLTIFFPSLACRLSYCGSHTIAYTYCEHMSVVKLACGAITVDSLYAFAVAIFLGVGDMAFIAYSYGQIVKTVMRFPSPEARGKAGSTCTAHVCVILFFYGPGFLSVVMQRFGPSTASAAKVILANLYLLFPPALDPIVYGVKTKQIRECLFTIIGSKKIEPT
In short: as §1

UniProt Q8VGX5 = biological target: T12, UniProt Q8VGX5
T12 sequence (whole entry): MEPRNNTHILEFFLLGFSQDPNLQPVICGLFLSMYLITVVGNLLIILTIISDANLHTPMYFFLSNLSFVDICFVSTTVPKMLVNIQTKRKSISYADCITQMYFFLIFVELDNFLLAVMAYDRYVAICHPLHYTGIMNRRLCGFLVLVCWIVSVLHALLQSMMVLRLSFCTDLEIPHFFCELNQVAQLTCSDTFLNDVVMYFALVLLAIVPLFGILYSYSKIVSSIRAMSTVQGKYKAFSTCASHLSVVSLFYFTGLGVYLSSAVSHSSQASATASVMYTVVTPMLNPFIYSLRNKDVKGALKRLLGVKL
In short: as §1

UniProt Q8VGX8 = biological target: T13, UniProt Q8VGX8
T13 sequence (whole entry): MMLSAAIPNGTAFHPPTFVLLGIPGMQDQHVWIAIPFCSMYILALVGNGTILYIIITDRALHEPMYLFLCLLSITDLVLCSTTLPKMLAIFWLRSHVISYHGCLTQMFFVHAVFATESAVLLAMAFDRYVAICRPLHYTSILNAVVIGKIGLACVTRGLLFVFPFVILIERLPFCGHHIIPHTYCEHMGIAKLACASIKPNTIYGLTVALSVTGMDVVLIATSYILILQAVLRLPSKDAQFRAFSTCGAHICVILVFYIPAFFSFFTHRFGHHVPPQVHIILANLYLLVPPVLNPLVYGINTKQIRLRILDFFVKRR
In short: as §1

UniProt Q8VGY6 = biological target: T14, UniProt Q8VGY6
T14 sequence (whole entry): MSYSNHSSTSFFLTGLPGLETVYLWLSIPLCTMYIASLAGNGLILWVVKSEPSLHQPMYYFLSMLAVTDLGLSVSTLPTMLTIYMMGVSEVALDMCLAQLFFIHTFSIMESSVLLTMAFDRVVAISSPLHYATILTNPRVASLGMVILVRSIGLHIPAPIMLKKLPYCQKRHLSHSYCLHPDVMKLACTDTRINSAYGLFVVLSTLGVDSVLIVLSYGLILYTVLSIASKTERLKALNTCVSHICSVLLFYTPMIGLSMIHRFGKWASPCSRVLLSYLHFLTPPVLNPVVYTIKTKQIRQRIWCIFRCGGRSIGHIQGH
In short: as §1

UniProt Q8VGZ2 = biological target: T15, UniProt Q8VGZ2
T15 sequence (whole entry): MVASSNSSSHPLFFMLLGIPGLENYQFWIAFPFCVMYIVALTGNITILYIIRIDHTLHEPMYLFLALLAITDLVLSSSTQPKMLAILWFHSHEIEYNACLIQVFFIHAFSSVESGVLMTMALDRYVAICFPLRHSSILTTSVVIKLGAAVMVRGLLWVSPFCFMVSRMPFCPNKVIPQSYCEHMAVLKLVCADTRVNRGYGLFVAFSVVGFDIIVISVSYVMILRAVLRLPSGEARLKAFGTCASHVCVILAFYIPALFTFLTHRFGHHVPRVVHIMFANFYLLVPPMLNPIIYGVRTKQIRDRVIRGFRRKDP
In short: as §1

UniProt Q8VGZ7 = biological target: T16, UniProt Q8VGZ7
T16 sequence (whole entry): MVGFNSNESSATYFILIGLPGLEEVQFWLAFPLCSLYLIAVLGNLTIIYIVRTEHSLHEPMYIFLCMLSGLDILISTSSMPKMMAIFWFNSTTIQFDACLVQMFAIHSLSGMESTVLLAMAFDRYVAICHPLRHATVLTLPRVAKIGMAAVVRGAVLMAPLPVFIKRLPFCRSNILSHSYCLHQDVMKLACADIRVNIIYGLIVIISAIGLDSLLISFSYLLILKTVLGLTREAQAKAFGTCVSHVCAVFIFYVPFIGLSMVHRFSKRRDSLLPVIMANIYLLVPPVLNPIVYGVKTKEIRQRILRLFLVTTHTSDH
In short: as §1

UniProt Q8VH10 = biological target: T17, UniProt Q8VH10
T17 sequence (whole entry): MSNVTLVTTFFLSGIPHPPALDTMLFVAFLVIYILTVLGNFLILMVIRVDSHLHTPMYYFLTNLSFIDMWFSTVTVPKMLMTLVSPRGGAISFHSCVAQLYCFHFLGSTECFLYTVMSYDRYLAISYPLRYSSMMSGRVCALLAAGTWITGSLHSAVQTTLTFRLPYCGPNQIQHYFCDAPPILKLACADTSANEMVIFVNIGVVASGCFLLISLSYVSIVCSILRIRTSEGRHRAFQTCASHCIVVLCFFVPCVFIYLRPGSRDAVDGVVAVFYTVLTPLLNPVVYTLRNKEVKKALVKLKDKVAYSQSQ
In short: as §1

UniProt Q8VH16 = biological target: T18, UniProt Q8VH16
T18 sequence (whole entry): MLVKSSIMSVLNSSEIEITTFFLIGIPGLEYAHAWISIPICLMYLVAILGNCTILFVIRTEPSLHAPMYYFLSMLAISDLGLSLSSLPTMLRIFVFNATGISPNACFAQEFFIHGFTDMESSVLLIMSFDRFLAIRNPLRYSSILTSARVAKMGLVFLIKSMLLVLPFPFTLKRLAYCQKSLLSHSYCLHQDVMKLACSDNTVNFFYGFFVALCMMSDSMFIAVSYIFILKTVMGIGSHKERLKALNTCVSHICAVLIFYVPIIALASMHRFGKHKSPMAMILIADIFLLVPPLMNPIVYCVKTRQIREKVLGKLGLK
In short: as §1

UniProt Q8VH20 = biological target: T19, UniProt Q8VH20
T19 sequence (whole entry): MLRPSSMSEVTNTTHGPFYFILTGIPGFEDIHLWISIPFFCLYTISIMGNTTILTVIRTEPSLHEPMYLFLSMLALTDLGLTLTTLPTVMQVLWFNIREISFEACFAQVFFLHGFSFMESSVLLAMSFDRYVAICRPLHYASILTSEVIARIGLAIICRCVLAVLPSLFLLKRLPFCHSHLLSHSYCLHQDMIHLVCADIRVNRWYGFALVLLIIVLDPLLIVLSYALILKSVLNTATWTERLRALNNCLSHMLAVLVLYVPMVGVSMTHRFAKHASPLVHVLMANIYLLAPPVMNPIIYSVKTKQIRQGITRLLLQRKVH
In short: as §1

Measured: odorant receptor agonist call;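 also: active if original authors judged signal statistically different from baseline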

O=c1cc(O)c2ccccc2o1
inactive: all assays above

— the M2OR odorant receptor database
